Test results as given in the RNAGym collection of RNA variant scans (doi:10.1126/science.aae0568).
This sample holds only a part of the variants without activity.

B1: tRNA (parent)
chain: GUUCCGUUGGCGUAAUGGUAACGCGUCUCCCUCCUAAGGAGAAGACUGCGGGUUCGAGUCCCGUACGGAACG

Variants of: B1
Assay: yeast fitness relative to wild type (ratio to wild type); higher = fitter; tRNA-Arg(CCU), competitive growth, 37 C, YPD
Method in brief: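 Gene amplicons from the start population and from each of six end populations were read by 100-nucleotide paired-end sequencing. Those end populations came from pooled Saccharomyces cerevisiae strains carrying tRNA-Arg(CCU) gene variants at the native locus, competed in YPD at 37°C for 24 hours. Fitness relative to wild type was worked out from changes in genotype frequencies. Genotypes needed ≥ 100 starting reads, and estimates < 0.5 were set to 0.5.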

Variant	yeast fitness
A14G C29U G41A U54G C55U A69U	≤ 0.5
A14G C22U C24G A42C A57G	≤ 0.5
A14G C29A C31A A40C G44A U59A	≤ 0.5
A14G C22G U28A C31G C55A G68C	≤ 0.5
A14G C34G A65U C66A	≤ 0.5
A14G C27A U54G	≤ 0.5
A14G C22G	0.806
A14G A36G G48A	0.555
A14G G44C G58A A65G	0.553
A14G C46A	0.873
A14G C27G C34G A37U	0.61
A14G C22U A45U	0.626
A14C G25A	0.889
A14C G25C	0.583
A14G C31A G44C C60G	≤ 0.5
A14G G48C G67C	≤ 0.5
A14G A36G U47A	≤ 0.5
A14G A37C A70C	0.624
A14G A15C A37C C46A A69U	≤ 0.5
A14G G23A U54G	≤ 0.5
A14G C22U A37G A70C	≤ 0.5
A14C C34G C49A C61U	≤ 0.5
A14G G52C	0.577
A14G A20C G67C	0.534

Variant	yeast fitness
A14C U19A A20C	≤ 0.5
A14G C66U	0.891
A14G C66A	0.656
A14C C62G	0.599
A14G C49A	0.694
A14G A21C A36C A43U G67U	≤ 0.5
A14G A40U C46G G50C A57U	≤ 0.5
A14G G41C C55A	≤ 0.5
A14G C31G	0.945
A14C G17C C31U A37C	0.577
A14C U26A C34U C55G	0.519
A14G C24G A42C G63A	≤ 0.5
A14C C29U C33G	0.527
A14G A15U C34U	0.505
A14G G17C A36C G48A C49G G51A	≤ 0.5
A14G A20C C60U	≤ 0.5
A14G C22G U26C C31G	0.615
A14G C27U U47A C62U C66U	≤ 0.5
A14G A36U A37C C49A U53G	≤ 0.5
A14C G58A	0.868
A14C C33G G44A C49A C55A	≤ 0.5
A14C C34G A43U C62A	0.716
A14G A15C C30U G56C A69C	≤ 0.5
A14C G25C C66U	0.531

Variant	yeast fitness
A14C C34U G39C C55U G56C	≤ 0.5
A14G A69U A70C	0.726
A14C C30U A37C C62A	0.693
A14G G39A G51C	≤ 0.5
A14G G41A U47A C62A	≤ 0.5
A14G C31G A57C A65C	≤ 0.5
A14G G17C A36C G48A C49G G51A A70C	≤ 0.5
A14C C34U A37G	0.507
A14G G38A C60U G67C	≤ 0.5
A14G A45C G58A	0.622
A14G A57C C62U	≤ 0.5
A14G C24U G48C C66A	≤ 0.5
A14C C46U G67C	0.589
A14G A36U C46A G51A	≤ 0.5
A14G C24A C31U A40U	≤ 0.5
A14G C49G A69U	0.566
A14C G17C C60U	≤ 0.5
A14C C31G A43C G51A	≤ 0.5
A14G G48A C66U	0.645
A14G C29U G39A	0.574
A14C C30A C31U A36U	≤ 0.5
A14G C29G A37G C66G	≤ 0.5
A14C U26C U54C C55G C61A	≤ 0.5
A14C C30A A69U	≤ 0.5

Variant	yeast fitness
A14G A15U G25C U54A	≤ 0.5
A14G C24U C55A G63C	≤ 0.5
A14G G25A A36U G50A C62G	≤ 0.5
A14C G18C U28A C30G A43G A57G C60U A65C G67U	0.557
A14G C31A A43G	0.679
A14C G68U	0.583
A14C C31G C62A A65U C66U	0.506
A14G G25C C31A	≤ 0.5
A14G C29A C62U	≤ 0.5
A14C C33A G41U C49U C66U	≤ 0.5
A14G G38C	0.787
A14C G18C A65U G68C	≤ 0.5
A14C G18A G48A C60G	0.558
A14G G41A G44C C49U	≤ 0.5
A14C U19C C27A A43G	≤ 0.5
A14C G17C G18A G23C A57C	≤ 0.5
A14G A15C A69C A70G	0.618
A14G A42U G68C	≤ 0.5
A14C U32G A45G U64C	≤ 0.5
A14G G25A G44C	0.782
A14G A20C A40C A45G C46A	≤ 0.5
A14G A36U G39A C60G	≤ 0.5
A14G G17A G44C A65U	≤ 0.5
A14G A37C	0.73

Variant	yeast fitness
A14G A70U	0.662
A14G A15C U26C U35G C49G	≤ 0.5
A14C G56C	0.567
A14G C24A C31U A40U A70G	0.571
A14C C62G C66U	≤ 0.5
A14G C55G	0.583
A14C G25A A40C C46U	≤ 0.5
A14G A20C C46G	0.635
A14G G23A U47C	≤ 0.5
A14G A36U G50A C62G	≤ 0.5
A14C U53A A65C A70G	0.587
A14C U19G C31G C33U A42G G48A G52A	≤ 0.5
A14G C27G C30U C31G	0.76
A14C U16A A21C G56A	≤ 0.5
A14G A15G U32A	≤ 0.5
A14G C24G C31U C55A	0.552
A14C C55U	0.645
A14C C55G	0.827
A14C U28A U54C G56C G58A	≤ 0.5
A14G C29A A37G	≤ 0.5
A14G A20U A36U G51C G52C C60U G67A	≤ 0.5
A14C G18C C29U A65C	≤ 0.5
A14G G18A C22G	≤ 0.5
A14G A20C A36U G39C	≤ 0.5

Variant	yeast fitness
A14G A21U G56C G68C	0.637
A14G A43C	0.823
A14G A43U	0.803
A14C U19A A21G C31U	≤ 0.5
A14G C31U C33U A45C G48A	0.626
A14C G17C	0.622
A14G A15C U35C C46A A69U	≤ 0.5
A14C G17A G23A C29G A42C G56A C62U	≤ 0.5
A14C C34A	0.565
A14C G25C C27G C34U U35A G38A C66U	≤ 0.5
A14C U16A U54A G58C	≤ 0.5
A14C C30A C66U A70G	0.622
A14G G25C C29A G52A	≤ 0.5
A14G C24U A43C A70U	≤ 0.5
A14G C30U C46U G50A A69G	0.704
A14G G18C A21U C29G G67A	≤ 0.5
A14G A40G U47C	0.551
A14G A15C C24G A45G	≤ 0.5
A14G A15U U53C A69U	0.599
A14G A45C	0.718
A14C U47C C66U	≤ 0.5
A14G C31U G68C	≤ 0.5
A14C C60G A70U	≤ 0.5
A14G A20C C30U C66U	≤ 0.5

Variant	yeast fitness
A14G C30G A45G	0.585
A14C C61U C66G	0.522
A14G A20C C33A A70G	≤ 0.5
A14C U16A G63A	≤ 0.5
A14C C34G A57U	0.518
A14G A21G G67A	0.63
A14G A65G A70C	0.755
A14C G17C U26A G41C	≤ 0.5
A14G A20G A69C	0.528
A14G C27G C62U	≤ 0.5
A14G A15G A37U C55U	≤ 0.5
A14C U47C A57C	≤ 0.5
A14C C29U C31U A36G A45U A70G	≤ 0.5
A14G G23A C49A	≤ 0.5
A14G A42U	0.873
A14G A40C C62G C66U	≤ 0.5
A14G C31U C34U G38A C46U	≤ 0.5
A14G C30G	0.591
A14G C30A	0.861
A14C U54A	0.528
A14C U16G A21G A70U	≤ 0.5
A14G C22A C29U G56C G58C C66U	≤ 0.5
A14G C30A C34A A43C C62U	≤ 0.5
